{"source": "paper PMC4398643", "about": "(Analytical biochemistry, 2015)", "target": "T1, 15-LOX-2 (Homo sapiens, UniProt O15296)", "T1 sequence (O15296 1-676)": "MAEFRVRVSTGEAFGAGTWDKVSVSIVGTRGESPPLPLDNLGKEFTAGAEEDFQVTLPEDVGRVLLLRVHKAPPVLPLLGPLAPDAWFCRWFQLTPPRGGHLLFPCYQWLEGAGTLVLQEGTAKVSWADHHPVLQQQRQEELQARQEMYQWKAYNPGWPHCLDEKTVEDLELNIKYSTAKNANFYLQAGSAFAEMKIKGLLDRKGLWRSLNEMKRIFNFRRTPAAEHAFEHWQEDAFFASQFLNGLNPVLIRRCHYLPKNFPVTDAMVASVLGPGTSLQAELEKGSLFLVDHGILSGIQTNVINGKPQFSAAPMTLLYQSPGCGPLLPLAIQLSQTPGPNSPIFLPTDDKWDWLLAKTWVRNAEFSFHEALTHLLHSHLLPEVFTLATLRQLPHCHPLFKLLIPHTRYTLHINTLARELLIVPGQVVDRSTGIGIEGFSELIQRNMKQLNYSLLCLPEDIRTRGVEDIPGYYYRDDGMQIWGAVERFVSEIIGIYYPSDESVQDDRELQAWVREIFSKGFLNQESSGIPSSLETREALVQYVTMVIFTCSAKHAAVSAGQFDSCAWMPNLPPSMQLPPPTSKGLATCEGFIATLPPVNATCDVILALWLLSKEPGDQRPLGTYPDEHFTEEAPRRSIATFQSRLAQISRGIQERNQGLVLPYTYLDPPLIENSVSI", "test": "96-well allosteric effector assay", "format": "biochemical", "settings": "for AA/GLA ratio (15-HETE/13-HOTrE(γ) peak area ratio): 4 µM AA and 16 µM GLA, ratio without effector 2.3 ± 0.1", "summary_of_the_method": "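15-LOX-2 (~150 nM final) is preincubated 30 s with the perdeuterated effector in 50 mM ammonium bicarbonate, pH 7.5, with 0.01% PPS detergent in 96-well plates. Turnover uses AA:GLA at 1:4 (20 µM total substrate), kept below 20% conversion. Plates are held at 4° C during HPLC-MS analysis, with products identified by MS/MS. The substrate preference is the 15-HETE/13-HOTrE(γ) peak-area ratio.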", "data": [{"smiles": "[2H]C(C([2H])=C([2H])C([2H])(O)C([2H])([2H])C([2H])([2H])C([2H])([2H])C([2H])([2H])C([2H])([2H])[2H])=C([2H])C([2H])([2H])C([2H])([2H])C([2H])([2H])C([2H])([2H])C([2H])([2H])C([2H])([2H])C([2H])([2H])C(=O)O", "note": "(stereo not drawn) [d30-13-HODE]", "values": [{"measurement": "AA/GLA ratio (15-HETE/13-HOTrE(γ) peak area ratio)", "setting": "10 µM d30-13-HODE", "result": "1.4 ± 0.1"}, {"measurement": "AA/GLA ratio (15-HETE/13-HOTrE(γ) peak area ratio)", "setting": "20 µM d30-13-HODE", "result": "1.1 ± 0.1"}, {"measurement": "effect on AA and GLA catalysis", "setting": "based on standard curve for AA and GLA products, data not shown", "result": "reducing AA catalysis, but not affecting GLA catalysis significantly"}]}]}
